Screening results as filed in PubChem BioAssay.
Compounds with a hit are over-represented: about 4.6% of the library has one in this group of screens.
TAAR1 ag: agonists of human TAAR1. Q96RJ0. CHO RD-HGA16 TAAR1, Fluo-8 calcium fluorescence; vehicle wells 0%, saturating PEA agonist 100%. activation, % at 3 µM. 0.99% of 360,000 active;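 active = activation above the mean activation of all test compounds in the run plus 3 SD, cut at about 38% in these data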
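System: CHO RD-HGA16 cells carrying human TAAR1 plus Gα16; Incubation: 17-24 h seeding, 75 min 37 °C dye, 30 min RT; Measured by: Fluo-8 fluorescence, 5 s baseline then 140 s kinetic read; Control set: DMSO and PEA EC100; Replication: single well for each compound.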
OX1R antag-1: antagonists of human orexin 1 receptor (OX1R) | O43613 | OX1R-expressing cells, FRET antagonist read-out | inhibition, % at 6.6 µM | 1.8% of 330,000 active; in the data active = inhibition mostly above about 38%, no sharp cut-off; inactive = mostly below about 40%
Target sequence (O43613 whole entry, looked up): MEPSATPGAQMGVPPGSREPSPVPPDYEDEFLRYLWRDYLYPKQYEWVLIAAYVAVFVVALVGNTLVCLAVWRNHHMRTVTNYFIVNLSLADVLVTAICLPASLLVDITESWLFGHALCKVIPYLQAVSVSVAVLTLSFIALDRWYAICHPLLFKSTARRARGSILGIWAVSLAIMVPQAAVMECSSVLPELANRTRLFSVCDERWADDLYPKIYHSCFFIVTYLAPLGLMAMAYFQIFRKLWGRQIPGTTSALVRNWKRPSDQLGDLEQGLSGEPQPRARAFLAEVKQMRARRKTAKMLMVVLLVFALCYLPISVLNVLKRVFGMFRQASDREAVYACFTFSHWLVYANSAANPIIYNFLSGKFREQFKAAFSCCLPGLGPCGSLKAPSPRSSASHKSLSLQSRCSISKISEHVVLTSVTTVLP
CHO parental Ca: counter-screen: ATP calcium response change in parental CHO cells. parental CHO-K1, ATP-induced calcium, Fluo-8 fluorescence. inhibition, % at 5.6 µM. 0.63% of 330,000 active;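 active = inhibition above that plate's mean sample inhibition plus 3 SD, cut at about 26% in these data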
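Test system: untransfected parental CHO cell line; also added: ATP stimulus; dosing: 5.6 µM, single dose; signal: calcium-sensitive Fluo-8 fluorescence; measure: percent inhibition of ATP-evoked calcium rise, normalized to controls; benchmarks: low control ATP plus DMSO, high control DMSO only; replication: one well per compound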
OX1R antag-2: blocks the human orexin 1 receptor; O43613; CHO/OX1R cells, Fluo-8 calcium fluorescence, orexin A; inhibition, % at 5 µM; 0.43% of 330,000 active; AID 434989;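 active = inhibition above its plate's threshold, mean inhibition of all tested compounds on the plate plus 3 SD, cut at about 37% in these data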
GPR7 antagonist: blocks human GPR7 receptor signaling; 1.1% of 290,000 active; GPR7-expressing cells, fluorescence antagonist assay; P48145; inhibition, % at 4.4 µM; AID 1861; in the data active = inhibition above about 16%, passing the limit was not always enough;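 also: cells stimulated with the agonist NPW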
TAAR1 antag: human TAAR1 antagonism; Q96RJ0; CHO RD-HGA16 TAAR1, Fluo-8 calcium fluorescence, antagonist; inhibition, % at 3 µM; 1.5% of 360,000 active; AID 624466;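 active = inhibition above a per-plate cutoff, the mean inhibition of test compounds on that plate plus 3 SD, cut at about 49% in these data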
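Material: RD-HGA16 CHO cells with stable hTAAR1 and Gα16; Dosing: single nominal final test compound concentration of 3 µM; Schedule: seeding 17-24 h prior, 75-min 37 °C, 30-min RT dye loading; Detection: kinetic Fluo-8 calcium fluorescence measurement; Measure: % inhibition from peak post-agonist over basal fluorescence ratio; Benchmarks: vehicle and agonist controls.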
Of the large screens only hits and unclear results are named; the others gave an inactive call.

Cc1cc(OCC(O)CN(C)C(=O)C(C)Oc2ccccc2)ccc1Cl (stereo not drawn)	OX1R antag-1 48.0
Cc1cc(C)n(-c2ccc(S(=O)(=O)N3CCCC3)cc2[N+](=O)[O-])n1	none
CCCCCCCCSC1=CC(=O)C(OC)=C(OC)C1=O	none (no result: OX1R antag-1, CHO parental Ca, OX1R antag-2, GPR7 antagonist)
COc1ccc(CCNC(=O)C2CC(c3ccccc3F)=NO2)cc1 (stereo not drawn)	none (no result: GPR7 antagonist)
Cc1cc(C)c(S(=O)(=O)c2ccccc2C)c(SCC(C)C)n1	CHO parental Ca 57
O=C(OCC(=O)C12CC3CC(CC(C3)C1)C2)c1cccnc1Cl	none
Cc1ccc2c(c1)[C@@H]1CN(C)CC[C@@H]1N2S(=O)(=O)c1ccc(F)cc1	none
CN1CCN(C(=O)C2CCCN(S(=O)(=O)c3ccc(Cl)cc3)C2)CC1 (stereo not drawn)	none
CCc1ccccc1NC(=O)CSc1nc(-c2ccccc2)nn1C(=O)c1cccc([N+](=O)[O-])c1	OX1R antag-1 42 (no result: TAAR1 ag, TAAR1 antag)
O=C(NCCc1ccccc1)c1ccccc1NC(=O)C1CCCO1 (stereo not drawn)	GPR7 antagonist 20
CC(=O)N(C)c1ccc(NC(=O)Nc2ccc(Cl)cc2)cc1	TAAR1 ag 44, TAAR1 antag 102 (no result: GPR7 antagonist)
COc1ccc(-c2cn3cc(Cl)ccc3n2)cc1OC	OX1R antag-1 45.3
CC(C)N1CC(O)=C(c2nc3ccccc3[nH]2)C1=N	none
O=C(Nc1ccc(Cl)c(C(F)(F)F)c1)[C@@H]1CC=C[C@@H]2CCN(C3CC3)C(=O)[C@@H]21	OX1R antag-1 62 (no result: GPR7 antagonist)
c1ccc(CNc2ncnc3scc(-c4cccs4)c23)nc1	CHO parental Ca 43.7
Cc1ccc(S(=O)(=O)/N=C2\C(=O)c3ccccc3C([O-])=C2n2cc[n+](CCC(C)C)c2)cc1	OX1R antag-1 44 (no result: TAAR1 ag, TAAR1 antag)
CC(=O)Nc1ccc(Nc2ncnc(N)c2[N+](=O)[O-])cc1	OX1R antag-1 37
CC(C)Cn1c(-c2ccco2)nc2c(c(=O)c3ccccc3n2C)c1=O	none
CCN1C(=O)[C@H]2[C@@H](c3ccc(C)cc3)N3C(=O)N(c4cccc(Cl)c4)C(=O)[C@@]3(Cc3ccc(Cl)cc3)[C@H]2C1=O	none (no result: GPR7 antagonist)
CCC(=O)Nc1ccc(NC(=O)c2oc3ccccc3c2C)cc1	OX1R antag-1 47
COC(=O)[C@H](Cc1ccccc1)NC(=O)NC(C)CCc1ccccc1 (stereo partly drawn)	TAAR1 ag 45
Cn1cccc1CC(=O)N/N=C\c1c2ccccc2cc2ccccc12	OX1R antag-1 38.9
O=C(N[C@H](C(=O)N1CCC[C@H]1C(=O)NCCc1ccccc1Cl)c1ccccc1)c1ccc(Cl)cc1Cl	none (no result: OX1R antag-1, CHO parental Ca, OX1R antag-2, GPR7 antagonist)
Cc1ccc(CNC(=O)CCCn2c(=O)c3ccccc3n(CC(=O)NC3CCCC3)c2=O)cc1	none
O=C(O)c1ccc(/C=N/NC(=O)c2cc3c(ccc4ccccc43)o2)cc1	none
COc1ccc(CCn2c(=N)c(C(=O)NCc3ccco3)cc3c(=O)n4ccccc4nc32)cc1	OX1R antag-1 47
Cc1ccc2c(c1)N(C(=O)CCC(=O)NC1CCC(C)CC1)CCO2 (stereo not drawn)	OX1R antag-1 42.9
Cc1ccc2c(C)c(C)c(=O)n(C)c2c1	none (no result: OX1R antag-1, CHO parental Ca, OX1R antag-2, GPR7 antagonist)
N#Cc1c(-c2ccccc2)nc(-c2ccccc2)nc1N1CCOCC1	TAAR1 ag 41
COc1ccc(C(=O)CSc2nnc(CNC(=O)c3ccco3)n2C)cc1	none
CCOc1ccccc1NC(=O)C1CCCN(S(=O)(=O)c2cccc3cccnc23)C1 (stereo not drawn)	OX1R antag-1 38.2
COc1ccc(NC(=O)Cc2ccc(-c3ccccc3)cc2)cn1	CHO parental Ca 69.3
O=C(c1ccco1)N1CCN(Cc2nc(-c3cccs3)no2)CC1	none
O=C(COC(=O)Cc1ccc(Br)cc1)NCC1CCCCC1	none
COc1ccc(NC(=O)Nc2ccc([N+](=O)[O-])cc2)cn1	CHO parental Ca 42.6
CN(C)S(=O)(=O)c1cccc(NC(=O)COC(=O)c2cc3ccccc3oc2=O)c1	none
Cc1ccc(-c2csc(NC(=O)C3=NN(c4ccccc4)C(=O)CC3)n2)cc1	TAAR1 antag 52
CCCN(CC(=O)Nc1ccc(Cl)cc1Cl)C(=O)/C=C/c1cc(OC)ccc1OC	none
C=CC[C@@H](CC(=O)N[C@@H](CO)Cc1ccccc1)C(=O)N[C@H](COC(=O)[C@H](CC=C)CC(=O)OC(C)(C)C)Cc1c[nH]c2ccccc12	TAAR1 antag 51.9 (no result: GPR7 antagonist)
CN(CC1CCCN(CCc2ccc(Cl)cc2)C1)C(=O)CC(F)(F)F (stereo not drawn)	none
COc1cccc(CNC(=O)c2ccc(S(=O)(=O)N3CCCCC3)cc2)c1	TAAR1 antag 50.7 (no result: OX1R antag-1, CHO parental Ca, OX1R antag-2, GPR7 antagonist)
CC(=O)c1c(O)cc2c3c1OC(C)(C)C1CCC(C)(CC31)O2 (stereo not drawn)	TAAR1 antag 52.3 (no result: OX1R antag-1, CHO parental Ca, OX1R antag-2, GPR7 antagonist)
COc1ccccc1N1CCN(C(=O)c2oc3ccccc3c2C)CC1	none (no result: OX1R antag-1, CHO parental Ca, OX1R antag-2, GPR7 antagonist)
CCCCn1c(N)c(N(CCC(C)C)C(=O)c2ccc([N+](=O)[O-])s2)c(=O)[nH]c1=O	OX1R antag-1 37 (no result: GPR7 antagonist)
CCOc1ncccc1C(=O)NCc1ccc(C)cc1	none
N#C/C(=C\c1ccc(N2CCOCC2)o1)C(=O)NCCc1ccccc1	TAAR1 ag 41
CCCN1C2CCCC1CC(NC(=O)c1cccc([N+](=O)[O-])c1)C2 (stereo not drawn)	none
O=C(N/N=C/c1ccncc1)c1cccc([N+](=O)[O-])c1	OX1R antag-1 57
CN1C(=O)c2cccc3c(S(=O)(=O)Nc4ccccn4)ccc1c23	OX1R antag-1 68
CN(C)c1ccc(C(C(=O)NCC2CCCO2)N(C(=O)c2snc(C(N)=O)c2N)c2ccc3c(c2)OCO3)cc1 (stereo not drawn)	none
N#C/C(=C\c1ccc(O)c([N+](=O)[O-])c1)c1nc2ccccc2s1	GPR7 antagonist 20.4 (no result: OX1R antag-1, CHO parental Ca, OX1R antag-2)
O=C(CN1CCCc2ccccc21)Nc1cccc(S(=O)(=O)N2CCOCC2)c1	none (no result: OX1R antag-1, CHO parental Ca, OX1R antag-2, GPR7 antagonist)
N/C(Cc1cccc2ccccc12)=N\OC(=O)c1cccs1	none (no result: TAAR1 ag, TAAR1 antag)
O=S(=O)(O)c1cc2oc(-c3ccccc3)nc2c2ccccc12	none (no result: GPR7 antagonist)
COc1ccc(-c2nnc3ccc(SCC(=O)N4CCCC4)nn23)cc1	none
O=C(O)c1cccc(Nc2cc(Cl)c3nonc3c2[N+](=O)[O-])c1	OX1R antag-1 57.8
CCOCCCNc1nc2c(C)cccn2c(=O)c1/C=C1\SC(=S)N(C(C)CC)C1=O (stereo not drawn)	OX1R antag-2 45
CCOC(=O)c1c(C)[nH]c(C)c1C(=O)CSc1nc2ccccc2c(=O)n1-c1ccc(F)cc1	none
Cc1cc(C)cc(C(=O)NC(CC(N)=O)c2ccc(N3CCCCCC3)c([N+](=O)[O-])c2)c1 (stereo not drawn)	none
